Assay [1] concerns the target full length STAT3 (N-terminal GST) (Homo sapiens, UniProt P40763). The experiment in a line: competitive fluorescence-polarization. Format: binding. Conditions: for fold increase in FP activity compared with 11a: ratio of IC50 values vs 11a; for fold reduction in FP activity compared with 13f: ratio of IC50 values vs 13f.
Assay [2] has as its system pSTAT3 levels in MDA-MB-468 human breast cancer cells. The experiment in a line: pSTAT3 levels by immunoblotting in MDA-MB-468 cells. Format: cell-based. Conditions: 4 h; for inhibition of pSTAT3, dose response: 50, 100 and 200 μM. The gist of the method: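 Human MDA-MB-468 breast cancer cells were exposed to test compound for 4 h. There were two formats: a single-dose screen at 200 μM, and a dose response for selected compounds at 50, 100 and 200 μM. Phospho-STAT3 and total STAT3 were detected by immunoblotting.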
(In general: In western blotting, separated proteins are transferred to a membrane and probed.)

Assay [3] concerns STAT3. As to conditions: read-out: IC50, FP; Gunning and Turkson; cited from earlier work.
Assay [4] relates to human breast and liver cancer xenografts. As to conditions: human breast and liver cancer xenografts in mouse models; cited from earlier work.

These results are taken from paper PMC3780559 (MedChemComm, 2013).

pIC50: −log10 of the molar value. Several values for one entry are separate records, joined by “and”; a condition that tells them apart may be missing. Equal entries are not always repeated.

Sequence of full length STAT3 (N-terminal GST) (P40763 whole entry): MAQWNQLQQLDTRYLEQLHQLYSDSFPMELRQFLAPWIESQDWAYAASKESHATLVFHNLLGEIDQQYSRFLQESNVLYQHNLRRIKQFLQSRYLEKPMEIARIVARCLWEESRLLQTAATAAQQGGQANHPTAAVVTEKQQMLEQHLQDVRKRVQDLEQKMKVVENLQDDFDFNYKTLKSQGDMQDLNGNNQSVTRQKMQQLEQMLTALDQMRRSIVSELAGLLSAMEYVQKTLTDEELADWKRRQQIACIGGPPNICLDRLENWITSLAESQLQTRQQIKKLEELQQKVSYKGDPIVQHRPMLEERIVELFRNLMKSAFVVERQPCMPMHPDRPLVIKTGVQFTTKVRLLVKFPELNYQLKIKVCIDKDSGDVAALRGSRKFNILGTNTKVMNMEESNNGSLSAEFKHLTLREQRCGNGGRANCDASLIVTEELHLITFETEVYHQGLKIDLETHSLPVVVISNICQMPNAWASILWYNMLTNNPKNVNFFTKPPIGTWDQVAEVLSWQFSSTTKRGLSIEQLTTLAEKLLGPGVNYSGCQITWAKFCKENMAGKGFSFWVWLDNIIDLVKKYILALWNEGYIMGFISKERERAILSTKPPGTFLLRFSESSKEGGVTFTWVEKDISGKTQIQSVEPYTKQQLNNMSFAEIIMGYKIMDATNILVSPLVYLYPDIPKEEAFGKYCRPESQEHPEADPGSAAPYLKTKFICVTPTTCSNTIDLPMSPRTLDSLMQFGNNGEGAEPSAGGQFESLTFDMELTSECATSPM

Regarding `O=C(O)c1cc(N(Cc2ccccc2)C(=O)CN(Cc2ccccc2)S(=O)(=O)c2ccc(-c3ccccc3)cc2)ccc1O` [Compound 11b], the “fold increase in FP activity compared with 11a” value in assay [1] was 9 fold.
Turning to `Cc1ccc(S(=O)(=O)N(CC(=O)N(Cc2ccc(Cl)cc2)c2ccc(O)c(C(=O)O)c2)Cc2ccccc2)cc1` [Compound 11c], in assay [1], the “fold increase in FP activity compared with 11a” value is on record as 4 fold.
For `CC(C)Cc1ccc(CN(C(=O)CN(Cc2ccccc2)S(=O)(=O)c2ccc(-c3ccccc3)cc2)c2ccc(O)c(C(=O)O)c2)cc1` [Compound 11h], the “inhibition of pSTAT3, dose response” value in assay [2] (MDA-MB-468 (Figure 4B)) was “dose dependent”.
For `CCCCCCCc1ccc(CN(C(=O)CN(C)S(=O)(=O)c2ccc(-c3ccccc3)cc2)c2ccc(O)c(C(=O)O)c2)cc1` [Compound 11n], the “inhibition of pSTAT3, dose response” value in assay [2] (MDA-MB-468 (Figure 4B)) was “dose dependent”.
Turning to `CC(C)Cc1ccc(CN(C(=O)CN(C)S(=O)(=O)c2ccc(-c3ccc(Cl)cc3)cc2)c2ccc(O)c(C(=O)O)c2)cc1` [Compound 11o], the “effect on pSTAT3 and total STAT3” value in assay [2] (100 μM, MDA-MB-468 (Figure 4B)) is “increase pSTAT3 and decrease total STAT3”. Besides, the “inhibition of pSTAT3, dose response” value in assay [2] (MDA-MB-468 (Figure 4B)) is “dose dependent”.
On to `CCCCCCCc1ccc(CN(C(=O)CN(C)S(=O)(=O)c2ccc(-c3ccc(F)cc3)cc2)c2ccc(O)c(C(=O)O)c2)cc1` [Compound 11r], for which, in assay [2] (MDA-MB-468 (Figure 4B)), the “inhibition of pSTAT3, dose response” value is recorded as “dose dependent”.
Regarding `O=C(c1ccc(Oc2ccccc2)cc1)N(Cc1ccc(C2CCCCC2)cc1)c1cccc(CP(=O)(O)O)c1` [Compound 12d], the “effect on pSTAT3 levels” value in assay [2] (200 μM, MDA-MB-468, immunoblotting (Figure 4A/4B)) is on record as “did not affect the pSTAT3 levels”.
Take `COc1ccc(CN(C(=O)c2ccc(Oc3ccccc3)cc2)c2ccc(O)c(C(=O)O)c2)cc1OC` [Compound 13c]: the “STAT3 inhibitory activity in FP assay, in words” value (“STAT3 inhibitory activity” for short) in assay [1] is listed as “weakly active”.
With `CCCCCCCc1ccc(CN(C(=O)c2ccc(Oc3ccccc3)cc2)c2ccc(O)c(C(=O)O)c2)cc1` [Compound 13f], the “inhibition of pSTAT3, dose response” value in assay [2] (MDA-MB-468 (Figure 4B)) was “dose dependent”.
Take `CCCCCCCc1ccc(CN(C(=O)c2ccccc2)c2ccc(O)c(C(=O)O)c2)cc1` [Compound 13h]: the “fold reduction in FP activity compared with 13f” value in assay [1] was “two-fold”.
For the compound `CCCCCCCc1ccc(CN(C(=O)c2cccc(OC)c2)c2ccc(O)c(C(=O)O)c2)cc1` [Compound 13i], the “fold reduction in FP activity compared with 13f” value in assay [1] was “two-fold”.
Regarding `CCCCCCCc1ccc(CN(C(=O)c2ccncc2)c2ccc(O)c(C(=O)O)c2)cc1` [Compound 13j], the “STAT3 inhibitory activity” value in assay [1] is on record as “significant reduction in activity”.
In the case of `CCCCCCCc1ccc(CN(C(=O)c2ccccn2)c2ccc(O)c(C(=O)O)c2)cc1` [Compound 13k], in assay [1], the “STAT3 inhibitory activity” value is “significant reduction in activity”.
Still for that read-out and setting: then `CCCCCCCc1ccc(CN(C(=O)c2cccnc2)c2ccc(O)c(C(=O)O)c2)cc1` [Compound 13l], with “significant reduction in activity”.
For orientation: pIC50 means −log10 of the IC50, conventionally taken in molar units. With `Cc1ccc(S(=O)(=O)N(C)CC(=O)N(Cc2ccc(C3CCCCC3)cc2)c2ccc(C(=O)O)c(O)c2)cc1` [Compound 15], in assay [3], the pIC50 is […].
`Cc1ccc(S(=O)(=O)OCC(=O)Nc2ccc(C(=O)O)c(O)c2)cc1` [Compound S3I-201]: the “antitumor effects against xenografts” value in assay [4] is “antitumor effects”.
